What was measured:
AKT1 (PKB alpha) = AKT1 (PKB alpha) (Homo sapiens, UniProt P31749); test: AKT1 in vitro kinase assay; format: biochemical
How it was run: (§1)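 Z′-LYTE assay. Enzyme per 10 μL reaction: AKT1 0.34–7.65 ng, AKT2 1–40 ng, or AKT3 0.56–8.3 ng. Reaction contained 2 μM Ser/Thr 06 peptide, ATP at Km, 50 mM HEPES pH 7.5, 0.01% BRIJ-35, 10 mM MgCl2 and 1 mM EGTA. After 1 h, Development Reagent A (1:2048) protease cleaved non-phosphorylated peptide. Read-out was the coumarin 445 nm/fluorescein 520 nm emission ratio; curves were fitted.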

IKBKB (IKK beta) = molecular target: T1, IKBKB (IKK beta) (Homo sapiens, UniProt O14920); test: IKKβ; format: biochemical; conditions: for IKKβ in vitro kinase inhibition (in words): stated for IKKs
T1 sequence (O14920 1-756): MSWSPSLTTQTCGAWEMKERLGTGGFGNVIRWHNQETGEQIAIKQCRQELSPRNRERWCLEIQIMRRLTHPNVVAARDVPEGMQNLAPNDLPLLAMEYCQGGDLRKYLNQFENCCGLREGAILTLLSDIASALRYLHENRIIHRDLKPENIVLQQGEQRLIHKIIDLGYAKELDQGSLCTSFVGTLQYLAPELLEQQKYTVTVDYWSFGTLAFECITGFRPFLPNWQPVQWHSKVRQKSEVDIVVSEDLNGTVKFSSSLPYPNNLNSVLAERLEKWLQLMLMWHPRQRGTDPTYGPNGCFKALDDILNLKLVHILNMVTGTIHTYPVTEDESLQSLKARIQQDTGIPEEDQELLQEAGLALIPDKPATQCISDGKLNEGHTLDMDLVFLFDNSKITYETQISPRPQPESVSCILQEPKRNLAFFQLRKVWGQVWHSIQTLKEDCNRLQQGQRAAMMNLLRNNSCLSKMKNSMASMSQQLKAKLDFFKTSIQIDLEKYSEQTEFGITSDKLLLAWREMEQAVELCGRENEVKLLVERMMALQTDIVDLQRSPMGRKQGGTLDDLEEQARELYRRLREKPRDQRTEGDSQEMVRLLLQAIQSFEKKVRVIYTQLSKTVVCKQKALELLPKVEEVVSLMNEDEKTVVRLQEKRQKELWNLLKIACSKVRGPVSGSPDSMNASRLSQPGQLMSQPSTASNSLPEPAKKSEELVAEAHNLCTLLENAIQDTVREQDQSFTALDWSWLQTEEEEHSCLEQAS
How it was run: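 Z′-LYTE format. Development used Reagent B (1:64) protease; read-out was the coumarin 445 nm/fluorescein 520 nm emission ratio. Where noted, IC50 was predicted from % inhibition at 10 μM test compound, mean of two experiments.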

CHUK (IKK alpha) = molecular target: T2, CHUK (IKK alpha) (Homo sapiens, UniProt O15111); test: IKKα; format: biochemical; conditions: for IKKα in vitro kinase inhibition (in words): stated for IKKs
T2 sequence (O15111 1-745): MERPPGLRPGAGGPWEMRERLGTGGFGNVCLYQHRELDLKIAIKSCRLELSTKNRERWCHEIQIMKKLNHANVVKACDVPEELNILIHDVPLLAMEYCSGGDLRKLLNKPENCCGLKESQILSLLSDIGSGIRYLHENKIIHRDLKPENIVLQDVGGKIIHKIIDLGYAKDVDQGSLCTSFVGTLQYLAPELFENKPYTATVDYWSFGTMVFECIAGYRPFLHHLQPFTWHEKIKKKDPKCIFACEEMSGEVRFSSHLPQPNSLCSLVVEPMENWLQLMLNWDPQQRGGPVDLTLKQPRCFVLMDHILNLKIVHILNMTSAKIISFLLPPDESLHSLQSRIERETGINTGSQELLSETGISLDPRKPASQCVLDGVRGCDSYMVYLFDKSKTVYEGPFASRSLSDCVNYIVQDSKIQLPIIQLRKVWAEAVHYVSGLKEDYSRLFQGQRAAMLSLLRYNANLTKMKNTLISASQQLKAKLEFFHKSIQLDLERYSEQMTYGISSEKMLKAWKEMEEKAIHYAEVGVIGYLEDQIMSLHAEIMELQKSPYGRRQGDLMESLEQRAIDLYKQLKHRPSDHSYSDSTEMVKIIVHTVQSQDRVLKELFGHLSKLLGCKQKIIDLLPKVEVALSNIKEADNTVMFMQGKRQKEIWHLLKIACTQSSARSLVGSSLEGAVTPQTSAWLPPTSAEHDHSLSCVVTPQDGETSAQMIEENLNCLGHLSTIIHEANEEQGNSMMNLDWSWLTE
How it was run: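 ADAPTA ADP-detection format. Detection mix added EDTA (stop), europium-labelled anti-ADP antibody and Alexa Fluor 647 ADP tracer; ADP formation was taken from the emission ratio. Where noted, IC50 was predicted from % inhibition at 1 μM test compound, mean of two experiments.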

AKT3 (PKB gamma) = AKT3 (PKB gamma) (Homo sapiens, UniProt Q9Y243); test: AKT3 in vitro kinase assay; format: biochemical
Chain of AKT3 (PKB gamma) (Q9Y243 whole entry): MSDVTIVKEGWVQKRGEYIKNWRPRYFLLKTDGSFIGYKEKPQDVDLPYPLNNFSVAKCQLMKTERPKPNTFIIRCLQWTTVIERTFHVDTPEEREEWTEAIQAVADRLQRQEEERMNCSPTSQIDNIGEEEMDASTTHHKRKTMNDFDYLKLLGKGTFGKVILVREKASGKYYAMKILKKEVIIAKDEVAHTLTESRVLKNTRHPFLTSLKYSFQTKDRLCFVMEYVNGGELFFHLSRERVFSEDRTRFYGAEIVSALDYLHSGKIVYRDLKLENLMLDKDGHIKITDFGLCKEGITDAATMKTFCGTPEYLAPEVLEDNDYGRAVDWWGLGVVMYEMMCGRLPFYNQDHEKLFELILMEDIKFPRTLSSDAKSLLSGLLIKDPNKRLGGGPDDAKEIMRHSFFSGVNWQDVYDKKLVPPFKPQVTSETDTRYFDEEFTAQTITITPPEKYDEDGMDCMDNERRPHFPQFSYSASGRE
How it was run: as §1

AKT2 (PKB beta) = AKT2 (PKB beta) (Homo sapiens, UniProt P31751); test: AKT2 in vitro kinase assay; format: biochemical
Chain of AKT2 (PKB beta) (P31751 whole entry): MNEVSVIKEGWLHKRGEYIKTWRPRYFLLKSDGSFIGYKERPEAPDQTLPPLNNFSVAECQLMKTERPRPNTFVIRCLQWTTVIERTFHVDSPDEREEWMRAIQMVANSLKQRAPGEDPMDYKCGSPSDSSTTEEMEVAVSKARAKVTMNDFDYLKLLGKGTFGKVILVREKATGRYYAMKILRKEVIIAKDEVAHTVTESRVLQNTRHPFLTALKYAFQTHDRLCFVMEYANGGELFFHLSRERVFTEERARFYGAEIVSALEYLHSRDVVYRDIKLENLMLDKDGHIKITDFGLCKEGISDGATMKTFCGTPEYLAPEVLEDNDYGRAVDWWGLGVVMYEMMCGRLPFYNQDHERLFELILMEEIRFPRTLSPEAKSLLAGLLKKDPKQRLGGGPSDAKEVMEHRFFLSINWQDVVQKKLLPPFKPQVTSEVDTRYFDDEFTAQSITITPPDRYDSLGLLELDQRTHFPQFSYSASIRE
How it was run: as §1

[1] = in vitro plasma stability; format: in vitro ADME
[2] = in vitro microsomal stability; format: in vitro ADME

Chain of AKT1 (PKB alpha) (P31749 whole entry): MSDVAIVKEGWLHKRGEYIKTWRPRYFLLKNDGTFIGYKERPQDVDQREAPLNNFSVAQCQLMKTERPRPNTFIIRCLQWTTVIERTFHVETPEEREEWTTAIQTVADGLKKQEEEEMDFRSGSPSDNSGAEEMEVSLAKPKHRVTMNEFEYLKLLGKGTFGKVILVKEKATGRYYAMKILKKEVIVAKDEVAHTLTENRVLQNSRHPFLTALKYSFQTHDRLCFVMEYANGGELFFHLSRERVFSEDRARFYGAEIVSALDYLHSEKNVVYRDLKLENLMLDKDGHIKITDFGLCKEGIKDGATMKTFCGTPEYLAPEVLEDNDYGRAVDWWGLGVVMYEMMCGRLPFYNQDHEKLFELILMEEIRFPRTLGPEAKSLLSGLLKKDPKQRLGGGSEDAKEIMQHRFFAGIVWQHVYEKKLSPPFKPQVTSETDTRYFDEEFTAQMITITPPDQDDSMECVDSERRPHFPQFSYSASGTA

Row | IC50 (AKT1 (PKB alpha)) | IC50 (IKBKB (IKK beta)) | IC50 (CHUK (IKK alpha)) | Structure (SMILES) | other results
1 | > 50 µM |  |  | COc1ccc(-c2c(C(=O)/C=C/c3nc4cc(F)c(F)cc4[nH]3)c(=O)[nH]c3ccc(Cl)cc23)cc1 [compound 52, (E)-6-chloro-3-(3-(5,6-difluoro-1H-benzo[d]imidazol-2-yl)acryloyl)-4-(4-methoxyphenyl)quinolin-2(1H)-one] | 
2 | > 50 µM |  |  | CCOc1ccc(-c2c(C(=O)/C=C/c3nc4cc(F)c(F)cc4[nH]3)c(=O)[nH]c3ccc(Cl)cc23)cc1 [compound 53, (E)-6-chloro-3-(3-(5,6-difluoro-1H-benzo[d]imidazol-2-yl)acryloyl)-4-(4-ethoxyphenyl)quinolin-2(1H)-one] | 
3 | 5.2 µM |  |  | O=C(/C=C/c1nc2ccccc2[nH]1)c1c(-c2ccccc2)c2ccccc2[nH]c1=O [compound 43, (E)-3-(3-(1H-benzo[d]imidazol-2-yl)acryloyl)-4-phenylquinolin-2(1H)-one] | 
4 | 14 µM |  |  | O=C(/C=C/c1nc2cc(Br)ccc2[nH]1)c1c(-c2ccccc2)c2cc(Cl)ccc2[nH]c1=O [compound 41, (E)-3-(3-(5-bromo-1H-benzo[d]imidazol-2-yl)acryloyl)-6-chloro-4-phenylquinolin-2(1H)-one] | 
5 | 15.9 µM | 16 µM | 13.1 µM | O=C(/C=C/c1nc2cc(F)c(F)cc2[nH]1)c1c(-c2ccc(F)cc2)c2cc(F)ccc2[nH]c1=O [compound 48, (E)-3-(3-(5,6-difluoro-1H-benzo[d]imidazol-2-yl)acryloyl)-6-fluoro-4-(4-fluorophenyl)quinolin-2(1H)-one] | 
6 | > 50 µM | 17.8 µM | 12.1 µM | O=C(/C=C/c1nc2cc(F)c(F)cc2[nH]1)c1c(-c2ccc(F)c(F)c2)c2cc(Cl)ccc2[nH]c1=O [compound 55, (E)-6-chloro-3-(3-(5,6-difluoro-1H-benzo[d]imidazol-2-yl)acryloyl)-4-(3,4-difluorophenyl)quinolin-2(1H)-one] | 
7 |  |  |  | O=C(CCc1nc2ccccc2[nH]1)c1c(-c2ccccc2)c2cc(Cl)ccc2[nH]c1=O [compound 59, 3-(3-(1H-benzo[d]imidazol-2-yl)propanoyl)-6-chloro-4-phenylquinolin-2(1H)-one] | IKKβ in vitro kinase inhibition (in words) (IKBKB (IKK beta)): completely inactive; AKT1 in vitro inhibition (in words) (AKT1 (PKB alpha)): completely inactive; IKKα in vitro kinase inhibition (in words) (CHUK (IKK alpha)): completely inactive
8 | 4.48 µM | 5.6 µM | 6.02 µM | O=C(/C=C/c1nc2ccccc2[nH]1)c1c(-c2ccccc2)c2cc(Br)ccc2[nH]c1=O [compound 44, (E)-3-(3-(1H-benzo[d]imidazol-2-yl)acryloyl)-6-bromo-4-phenylquinolin-2(1H)-one] | IC50 (AKT3 (PKB gamma)): 8.85 µM; IC50 (AKT2 (PKB beta)): 1.72 µM
9 | 6.22 µM | 2.3 µM | 3.85 µM | O=C(/C=C/c1nc2ccccc2[nH]1)c1c(O)nc2ccc(Cl)cc2c1-c1ccccc1 [compound 1, (E)-3-(3-(1H-benzo[d]imidazol-2-yl)acryloyl)-6-chloro-4-phenylquinolin-2(1H)-one] | plasma stability [1]: favorable; IC50 (AKT3 (PKB gamma)): 10.9 µM; IC50 (AKT2 (PKB beta)): 4.24 µM; microsomal stability [2]: favorable
10 |  |  |  | O=C(NCc1nc2ccccc2[nH]1)c1c(-c2ccccc2)c2cc(Cl)ccc2[nH]c1=O [compound 58, N-((1H-benzo[d]imidazol-2-yl)methyl)-6-chloro-2-oxo-4-phenyl-1,2-dihydroquinoline-3-carboxamide] | IKKβ in vitro kinase inhibition (in words) (IKBKB (IKK beta)): completely inactive; AKT1 in vitro inhibition (in words) (AKT1 (PKB alpha)): completely inactive; IKKα in vitro kinase inhibition (in words) (CHUK (IKK alpha)): completely inactive
11 | 30.4 µM | 15.4 µM | 7.12 µM | O=C(/C=C/c1nc2cc(F)c(F)cc2[nH]1)c1c(-c2ccc(F)cc2)c2cc(Cl)ccc2[nH]c1=O [compound 49, (E)-6-chloro-3-(3-(5,6-difluoro-1H-benzo[d]imidazol-2-yl)acryloyl)-4-(4-fluorophenyl)quinolin-2(1H)-one] | 
12 | > 100 µM |  |  | Cn1c(/C=C/C(=O)c2c(-c3ccccc3)c3cc(Cl)ccc3[nH]c2=O)nc2ccccc21 [compound 39, (E)-6-chloro-3-(3-(1-methyl-1H-benzo[d]imidazol-2-yl)acryloyl)-4-phenylquinolin-2(1H)-one] | AKT1 in vitro inhibition (in words) (AKT1 (PKB alpha)): inactive
13 | 43.3 µM | 9.6 µM | 8.03 µM | Cc1ccc2[nH]c(/C=C/C(=O)c3c(-c4ccccc4)c4cc(Cl)ccc4[nH]c3=O)nc2c1 [compound 40, (E)-6-chloro-3-(3-(5-methyl-1H-benzo[d]imidazol-2-yl)acryloyl)-4-phenylquinolin-2(1H)-one] | IC50 (AKT3 (PKB gamma)): 8.4 µM; IC50 (AKT2 (PKB beta)): 5 µM
14 | > 50 µM |  |  | O=C(/C=C/c1nc2cc(F)c(F)cc2[nH]1)c1c(-c2ccc(Cl)cc2)c2cc(Cl)ccc2[nH]c1=O [compound 51, (E)-6-chloro-4-(4-chlorophenyl)-3-(3-(5,6-difluoro-1H-benzo[d]imidazol-2-yl)acryloyl)quinolin-2(1H)-one] | 
15 | > 50 µM |  |  | Cc1ccc(-c2c(C(=O)/C=C/c3nc4cc(F)c(F)cc4[nH]3)c(=O)[nH]c3ccc(Cl)cc23)cc1 [compound 50, (E)-6-chloro-3-(3-(5,6-difluoro-1H-benzo[d]imidazol-2-yl)acryloyl)-4-(p-tolyl)quinolin-2(1H)-one] | 
16 | 17.2 µM |  |  | Cn1c(=O)c(C(=O)/C=C/c2nc3cc(F)ccc3[nH]2)c(-c2ccccc2)c2cc(Cl)ccc21 [compound 46, (E)-6-chloro-3-(3-(5-fluoro-1H-benzo[d]imidazol-2-yl)acryloyl)-1-methyl-4-phenylquinolin-2(1H)-one] | 
17 | 44.5 µM | 16.4 µM | 7.2 µM | O=C(/C=C/c1nc2cc(F)c(F)cc2[nH]1)c1c(-c2ccc(F)c(F)c2)c2cc(F)ccc2[nH]c1=O [compound 54, (E)-3-(3-(5,6-difluoro-1H-benzo[d]imidazol-2-yl)acryloyl)-4-(3,4-difluorophenyl)-6-fluoroquinolin-2(1H)-one] | 
18 | 6.26 µM | 7.9 µM | 29.1 µM | Cc1ccc2[nH]c(=O)c(C(=O)/C=C/c3nc4ccccc4[nH]3)c(-c3ccccc3)c2c1 [compound 45, (E)-3-(3-(1H-benzo[d]imidazol-2-yl)acryloyl)-6-methyl-4-phenylquinolin-2(1H)-one] | IC50 (AKT3 (PKB gamma)): 5.53 µM

From PMC3966491 (Chemical biology & drug design, 2013)
